Key:
MV4-11 = assay: Cytotoxicity against human MV411 cells after 72 hrs by CellTiter-Glo assay; format: functional, cell-based; conditions: MV4-11, 72 h
[1] = target: T1, Bromodomain testis-specific protein (Homo sapiens, UniProt Q58F21); assay: Displacement of biotinylated acetylated peptide from recombinant human partial length BRDT isoform b bromodomain 1 (N21 to E137 residues) expressed in Escherichia coli BL21 measured after 1 hr by Bromoscan method
[2] = target: T2, Bromodomain-containing protein 2 (Homo sapiens, UniProt P25440); assay: Displacement of biotinylated acetylated peptide from recombinant human partial length BRD2 isoform 1 bromodomain 1 (K71 to N194 residues) expressed in Escherichia coli BL21 measured after 1 hr by Bromoscan method
T2 sequence (P25440 whole entry, the tested form may be a part, canonical isoform): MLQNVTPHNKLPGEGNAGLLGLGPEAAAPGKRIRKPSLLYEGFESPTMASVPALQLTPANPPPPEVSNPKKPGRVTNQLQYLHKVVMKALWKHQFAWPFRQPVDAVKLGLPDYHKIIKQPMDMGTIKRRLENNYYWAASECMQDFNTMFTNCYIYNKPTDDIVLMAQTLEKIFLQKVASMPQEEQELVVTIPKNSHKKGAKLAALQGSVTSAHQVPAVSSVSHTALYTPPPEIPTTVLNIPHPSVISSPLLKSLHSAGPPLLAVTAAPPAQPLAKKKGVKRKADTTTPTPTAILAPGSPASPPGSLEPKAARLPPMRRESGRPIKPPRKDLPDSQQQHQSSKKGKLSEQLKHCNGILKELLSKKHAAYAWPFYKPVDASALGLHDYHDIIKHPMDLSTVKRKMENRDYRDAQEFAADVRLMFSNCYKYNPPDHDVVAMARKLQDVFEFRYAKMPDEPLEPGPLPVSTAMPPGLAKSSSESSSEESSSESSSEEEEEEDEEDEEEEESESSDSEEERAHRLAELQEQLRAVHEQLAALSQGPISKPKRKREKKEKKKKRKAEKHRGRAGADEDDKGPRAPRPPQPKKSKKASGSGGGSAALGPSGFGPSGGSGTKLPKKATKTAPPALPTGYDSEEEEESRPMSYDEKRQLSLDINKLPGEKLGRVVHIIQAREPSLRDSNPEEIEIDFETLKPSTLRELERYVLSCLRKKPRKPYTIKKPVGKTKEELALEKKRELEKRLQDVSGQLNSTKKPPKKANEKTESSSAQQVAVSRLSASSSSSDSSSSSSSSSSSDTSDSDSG

[3] = target: T3, Bromodomain-containing protein 3 (Homo sapiens, UniProt Q15059); assay: Displacement of biotinylated acetylated peptide from recombinant human partial length BRD3 bromodomain 2 (G306 to P416 residues) expressed in Escherichia coli BL21 measured after 1 hr by Bromoscan method
T3 sequence (Q15059 whole entry, the tested form may be a part): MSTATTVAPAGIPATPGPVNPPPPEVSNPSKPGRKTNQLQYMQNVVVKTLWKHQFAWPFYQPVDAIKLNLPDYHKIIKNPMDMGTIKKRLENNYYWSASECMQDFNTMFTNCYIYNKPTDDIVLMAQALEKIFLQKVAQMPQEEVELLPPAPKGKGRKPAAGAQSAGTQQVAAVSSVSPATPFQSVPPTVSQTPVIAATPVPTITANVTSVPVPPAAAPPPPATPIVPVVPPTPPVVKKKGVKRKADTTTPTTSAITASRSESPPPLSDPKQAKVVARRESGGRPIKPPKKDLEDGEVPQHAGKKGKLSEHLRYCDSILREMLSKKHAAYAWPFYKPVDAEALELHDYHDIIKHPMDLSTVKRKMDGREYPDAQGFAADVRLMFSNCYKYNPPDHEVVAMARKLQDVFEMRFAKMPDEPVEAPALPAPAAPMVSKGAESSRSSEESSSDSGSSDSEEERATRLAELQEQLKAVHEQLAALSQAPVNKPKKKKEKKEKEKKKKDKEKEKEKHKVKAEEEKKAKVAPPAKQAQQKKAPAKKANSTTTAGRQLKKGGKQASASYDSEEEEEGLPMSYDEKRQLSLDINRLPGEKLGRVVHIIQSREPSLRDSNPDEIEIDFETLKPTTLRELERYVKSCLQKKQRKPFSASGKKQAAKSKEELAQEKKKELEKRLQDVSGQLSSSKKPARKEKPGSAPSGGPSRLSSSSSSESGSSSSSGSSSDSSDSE

[4] = target: T3, Bromodomain-containing protein 3; assay: Displacement of biotinylated acetylated peptide from recombinant human partial length BRD3 bromodomain 1 (P24 to E144 residues) expressed in Escherichia coli BL21 measured after 1 hr by Bromoscan method
[5] = target: T4, Bromodomain-containing protein 4 (Homo sapiens, UniProt O60885); assay: Displacement of biotinylated acetylated peptide from recombinant human partial length BRD4 long isoform bromodomain 2 (K333 to E460 residues) expressed in Escherichia coli BL21 measured after 1 hr by Bromoscan method
[6] = target: T2, Bromodomain-containing protein 2; assay: Displacement of biotinylated acetylated peptide from recombinant human partial length BRD2 isoform 1 bromodomain 2 (E348 to D455 residues) expressed in Escherichia coli BL21 measured after 1 hr by Bromoscan method
[7] = target: T3, Bromodomain-containing protein 3; assay: Displacement of biotinylated acetylated peptide from recombinant human partial length BRD3 bromodomain 1/2 (P24 to P416 residues) expressed in Escherichia coli BL21 measured after 1 hr by Bromoscan method
[8] = target: T1, Bromodomain testis-specific protein; assay: Displacement of biotinylated acetylated peptide from recombinant human partial length BRDT isoform b bromodomain 2 (K250 to E382 residues) expressed in Escherichia coli BL21 measured after 1 hr by Bromoscan method
[9] = target: T2, Bromodomain-containing protein 2; assay: Displacement of biotinylated acetylated peptide from recombinant human partial length BRD2 isoform 1 bromodomain 1/2 (K71 to D455 residues) expressed in Escherichia coli BL21 measured after 1 hr by Bromoscan method
[10] = target: T1, Bromodomain testis-specific protein; assay: Displacement of biotinylated acetylated peptide from recombinant human partial length BRDT isoform b bromodomain 1/2 (N21 to E382 residues) expressed in Escherichia coli BL21 measured after 1 hr by Bromoscan method
[11] = target: T4, Bromodomain-containing protein 4; assay: Displacement of biotinylated acetylated peptide from recombinant human partial length BRD4 long isoform bromodomain 1 (N44 to E168 residues) expressed in Escherichia coli BL21 measured after 1 hr by Bromoscan method
Mus musculus [12] = assay: (§1) AUC (0 to infinity) in CD-1 mouse at 10 mg/kg, po; format: ADME, organism-based; set-up: dose 10 mg/kg, time infinity, route oral; conditions: mouse, in vivo, BLD = below limit of detection
In short: (§2)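 CD-1 mice (n = 3) received a single oral dose of 10 mg/kg. Plasma drug levels were followed over time to derive AUC0–∞, t1/2 and oral bioavailability (F%), the last relative to the iv arm.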

[13] = target: T4, Bromodomain-containing protein 4; assay: Displacement of biotinylated acetylated peptide from recombinant human partial length BRD4 long isoform bromodomain 1/2 (N44 to E460 residues) expressed in Escherichia coli BL21 measured after 1 hr by Bromoscan method
Mus musculus [14] = assay: Oral bioavailability in CD-1 mouse at 10 mg/kg; format: ADME, organism-based; conditions: in vivo; in short: as §2
[15] = Volume of distribution at steady state in CD-1 mouse at 2 mg/kg, iv measured; format: ADME, organism-based; conditions: in vivo, read-out: Vdss
Mus musculus [16] = assay: Cmax in CD-1 mouse at 2 mg/kg, iv measured after 5 mins; format: ADME, organism-based; set-up: dose 2 mg/kg, route intravenous; conditions: in vivo
[17] = Half life in CD-1 mouse at 2 mg/kg, iv; format: ADME, organism-based; conditions: in vivo
[18] = Half life in CD-1 mouse at 10 mg/kg, po; format: ADME, organism-based; conditions: in vivo; in short: as §2
[19] = Plasma clearance in CD-1 mouse at 2 mg/kg, iv; format: ADME, organism-based
[20] = as §1; format: ADME, organism-based; set-up: dose 10 mg/kg, time infinity, route oral; conditions: CD-1, mouse, in vivo; in short: as §2
[21] = AUC (0 to infinity) in CD-1 mouse at 2 mg/kg, iv; format: ADME, organism-based; set-up: dose 2 mg/kg, time infinity, route intravenous; conditions: in vivo

| SMILES | IC50 (MV4-11) | Kd [13] | other results |
| --- | --- | --- | --- |
| CN(C)CCN1CCN(c2nc(NCc3cccc(Cl)c3)c3cc(-c4ccc(=O)n(C)c4)ccc3n2)CC1 | 540 nM | 44 nM | Kd [1]: 20 nM; Kd [2]: 33 nM; Kd [3]: 21 nM; Kd [4]: 21 nM; Kd [5]: 50 nM; Kd [6]: 24 nM; Kd [7]: 20 nM; Kd [8]: 160 nM; Kd [9]: 27 nM; Kd [10]: 67 nM; Kd [11]: 18 nM; AUC (Mus musculus [12]): Bld |
| Cc1noc(C)c1-c1ccc2nc(N3CCN(CCN(C)C)CC3)nc(NCc3cc(Cl)ccn3)c2c1 | 1600 nM | 110 nM | – |
| Cc1noc(C)c1-c1ccc2nc(N3CCN(CCN(C)C)CC3)nc(NCc3ccccc3Cl)c2c1 | 1250 nM | 85 nM | – |
| Cc1noc(C)c1-c1ccc2nc(Cl)nc(NCc3cccc(Cl)c3)c2c1 | 11300 nM | – | – |
| Cc1noc(C)c1-c1ccc2nc(N3CCN(CCN(C)C)CC3)nc(N(C)Cc3cccc(Cl)c3)c2c1 | 5500 nM | 270 nM | – |
| Cc1noc(C)c1-c1ccc2nc(N3CCN(CCN(C)C)CC3)nc(N3CCCCC3c3ccccc3)c2c1 (stereo not given) | 5070 nM | 60 nM | – |
| Cc1noc(C)c1-c1ccc2nc(N(C)CCN(C)C)nc(NCc3cccc(Cl)c3)c2c1 | 2970 nM | 110 nM | – |
| Cc1noc(C)c1-c1ccc2nc(N3CCN(CCN(C)C)CC3)nc(NC3(c4cccc(Cl)c4)CC3)c2c1 | 1600 nM | 86 nM | – |
| Cc1noc(C)c1-c1ccc2nc(N3CCN(CCN(C)C)CC3)nc(Nc3ccc(Cl)cc3)c2c1 | 1510 nM | 2600 nM | – |
| Cc1noc(C)c1-c1ccc2nc(N3CCN(C(=O)CO)CC3)nc(NCc3cccc(Cl)c3)c2c1 | 1330 nM | 71 nM | – |
| Cc1noc(C)c1-c1ccc2nc(-c3ccc(CO)nc3)nc(NCc3cccc(Cl)c3)c2c1 | 2640 nM | – | – |
| Cc1noc(C)c1-c1ccc2nc(-c3cnn(CCO)c3)nc(N3CCOCC3c3ccccc3)c2c1 (stereo not given) | – | 66 nM | F (Mus musculus [14]): 51%; Vd [15]: 1.7 L/kg; Cmax (Mus musculus [16]): 1690 ng/mL; half-life [17]: 3.1 h; half-life [18]: 2.1 h; clearance [19]: 19.8 mL/min/kg; AUC(0-inf) [20]: 4490 ng·h/mL; AUC(0-inf) [21]: 1760 ng·h/mL |
| Cc1noc(C)c1-c1ccc2nc(C(=O)Nc3cnn(C)c3)nc(NCc3cccc(Cl)c3)c2c1 | 3590 nM | 290 nM | – |
| Cc1noc(C)c1-c1ccc2nc(N3CCN(CCN(C)C)CC3)nc(NCc3cncc(Cl)c3)c2c1 | 1370 nM | 79 nM | – |
| Cc1ccc(NC(=O)c2nc(NCc3cccc(Cl)c3)c3cc(-c4c(C)noc4C)ccc3n2)cn1 | 4520 nM | 620 nM | – |
| CN(C)CCN1CCN(c2nc(NCc3cccc(Cl)c3)c3cc(-c4ccnc(O)c4)ccc3n2)CC1 | 17300 nM | 9100 nM | – |
| Cc1noc(C)c1-c1ccc2nc(N3CCN(CCC(C)C)CC3)nc(NCc3cccc(Cl)c3)c2c1 | 6890 nM | 980 nM | – |
| Cc1noc(C)c1-c1ccc2nc(N3CCN(CC(=O)N(C)C)CC3)nc(NCc3cccc(Cl)c3)c2c1 | 1730 nM | 73 nM | – |
| Cc1noc(C)c1-c1ccc2nc(N3CCN(C(=O)CN(C)C)CC3)nc(NCc3cccc(Cl)c3)c2c1 | 1230 nM | 30 nM | – |
| Cc1oncc1-c1ccc2nc(N3CCN(CCN(C)C)CC3)nc(NCc3cccc(Cl)c3)c2c1 | 8030 nM | 1100 nM | – |
| Cc1noc(C)c1-c1ccc2nc(-c3cnn(CCC#N)c3)nc(NCc3cccc(Cl)c3)c2c1 | 950 nM | 120 nM | – |
| Cc1noc(C)c1-c1ccc2nc(N3CCN(CCN(C)C)CC3)nc(NC(C)c3cccc(Cl)c3)c2c1 (stereo not given) | 4350 nM | 270 nM | – |
| Cc1noc(C)c1-c1ccc2nc(-c3cnn(CCO)c3)nc(NCc3cccc(Cl)c3)c2c1 | 1670 nM | 95 nM | – |
| Cc1noc(C)c1-c1ccc2nc(N3CCN(CCN(C)C)CC3)nc(N3CCOCC3c3ccccc3)c2c1 (stereo not given) | 1830 nM | – | – |
| Cc1noc(C)c1-c1ccc2c(NCc3cccc(Cl)c3)nc(N3CCN(CCN(C)C)CC3)nc2c1 | 1870 nM | 610 nM | – |
| Cc1noc(C)c1-c1ccc2nc(N3CCN(CCCN(C)C)CC3)nc(NCc3cccc(Cl)c3)c2c1 | 2360 nM | 97 nM | – |
| Cc1noc(C)c1-c1ccc2nc(N3CCN(CCN(C)C)CC3)nc(NCc3ccc(Cl)cc3)c2c1 | 3480 nM | 520 nM | – |

— ChEMBL document CHEMBL4261601, “Discovery and lead identification of quinazoline-based BRD4 inhibitors” (Bioorg Med Chem Lett, 2018)
